Assay results gathered from unrelated publications.
Lines come from different studies, so protocols differ.
Cell line: MDA-MB-231
Read-out: cell growth or viability

Compound	method	concentration	time	measurement	result
C[C@H](N)C(=O)Nc1ccccc1/N=c1\cc(-c2ccc3c(c2)OCCO3)oc2c(N)cccc12	CCK-8	1 µM		inhibition	-1.6%
Nc1nc(S)nc(O)c1N=Cc1cn(-c2ccccc2)nc1-c1ccc(Cl)cc1			48 h	CC50	18.4 µM
Cc1ccc(C=NNC(=O)C2CC(=O)N(c3ccc(F)cc3F)C2)cc1 (stereo not drawn)	MTT		72 h	EC50	22.8 µM
Nc1nc(S)nc(O)c1N=Cc1cn(-c2ccccc2)nc1-c1ccccc1			48 h	CC50	> 20 µM
CNC(=O)c1cc(Oc2ccc(NC(=O)Nc3ccc(Cl)c(C(F)(F)F)c3)cc2)ccn1	MTT	25 µM	24 h	viability	24.3%
O=C(NN=Cc1ccc(Br)cc1)C1CC(=O)N(c2ccc(F)cc2F)C1 (stereo not drawn)	MTT		72 h	EC50	22.6 µM
COCCC(=O)Nc1ccccc1/N=c1\cc(-c2ccc3c(c2)OCO3)oc2ccccc12	CCK-8	1 µM		inhibition	8.73%
CCN(CC)CCNC(=O)c1c(C)[nH]c(/C=C2\C(=O)Nc3ccc(F)cc32)c1C	MTT		72 h	EC50	3.4 µM
O=C(Nc1ccc(Cl)cc1)Nc1ccc(Oc2nc3ccccc3n3cnnc23)cc1	MTT	3.125 µM	24 h	viability	100%
COc1ccc2/c(=N/c3ccccc3NC(=O)[C@@H](N)C(C)(C)C)cc(-c3ccc4c(c3)OCO4)oc2c1	CCK-8	1 µM		inhibition	7.49%
O=C(Nc1ccccc1)Nc1ccc(Oc2nc3ccccc3n3cnnc23)cc1	MTT	50 µM	24 h	viability	59.2%
CCNc1nc2ccc(-c3c/c(=N\c4ccccc4NC(=O)CCN)c4ccccc4o3)cc2o1	CCK-8	1 µM		inhibition	54.2%
